HCT116 PTEN-null = suppresses growth of cells with PTEN deletion; HCT116 PTEN-null viability, CellTiter-Glo, 60 h; active compounds read low; viability, % at 10 µM; hit rate 1.2% among 140,000; AID 827;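 active means viability at or below a set limit, 4 SD under the median of all tested compounds, cut at about 3.7% in these data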;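 further: PTEN knockout HCT116 line with beta catenin targeted HCT116 as companion control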
Autophagy HCS = modulators of autophagy; AID 463193; hit rate 0.98% among 190,000; MEF GFP-LC3 puncta imaging; test concentration mostly 10 µM; calls only at 10 µM (by protocol);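 active means percentage of spot-positive cells more than 3 SD above its plate mean, without a fluorescence outlier flag or 80% toxicity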;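 further: spot-positive cell cutoff set from DMSO-treated cells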
L major viab = reduces viability of Leishmania major promastigotes. AID 1063. resazurin fluorescence viability. inhibition, % at 10 µM. hit rate 9% among 200,000; in the data active means inhibition above about 50%;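 further: promastigotes grown with compound for 44 hours at 28 °C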
bCat KO growth = beta-catenin-lacking colon tumor cell growth suppression. HCT116 beta-catenin knockout viability, CellTiter-Glo, 60 h; active compounds read low. viability, % at 10 µM. hit rate 1.5% among 140,000. AID 818;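 active means viability at or under a set limit, the compound median less 4 SD, cut at about 6% in these data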;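 further: 0% = Hyamine 1622 control at 20 µM and 100% = untreated cell control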
Dynein transport = blocks dynein driven cargo transport along microtubules; 3617.4 mouse cells, GR-EGFP nuclear translocation imaging; test concentration mostly 20 µM; stimulated with dexamethasone, 1 µM; active compounds read low; hit rate 0.47% among 220,000; AID 1381; z-score, hits read low;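 active means plate z-score of nuclear minus cytoplasmic receptor signal below a set negative limit, without overly bright fluorescence or cell loss, cut at about -3.5 in these data, passing the limit was not always enough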;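 further: z-score of nuclear minus cytoplasmic ring GR-EGFP intensity difference per well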
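Also added – dexamethasone, 1.0 µM final · Buffer or medium – tet-free, stripped-serum medium · Schedule – induction 48 h, compound 1 h, agonist 30 min · Detection – formaldehyde fixation, Hoechst nuclear stain, 10x automated fluorescence imaging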
Active calls of the source: *; i = inactive; / = no result given; + = active, no number. In the library only some 9.2% were active in any assay of this set; here they are far more common.

SMILES | HCT116 PTEN-null | Autophagy HCS | L major viab | bCat KO growth | Dynein transport
Cc1cc(OCC(O)CN2C(C)CCCC2C)ccc1C(C)C (stereo not drawn) | / | i | 97* | / | -0.28
Cc1ccc(C(=O)N/C(=C/c2ccc(Cl)cc2)C(=O)NCC2CCCO2)cc1 (stereo not drawn) | 91 | i | 46 | 85 | 0.25
Cc1cc(NC(c2cccnc2)c2ccc3cccnc3c2O)no1 (stereo not drawn) | 5 | i | 99* | 4.3* | 0.14
COc1ccccc1-c1c(C)oc2c(CN3CCN(C)CC3)c(O)ccc2c1=O | 85 | i | 90* | 82 | -0.7
COc1ccc(-n2c(CNC(=O)c3cc(OC)c(OC)c(OC)c3)n[nH]c2=S)cc1 | 94 | i | -2 | 104 | 0.71
N#C/C(=C\C1CC2C=CC1C2)c1nc2ccccc2[nH]1 (stereo not drawn) | 68 | i | 56* | 83 | -0.34
O=C(Nc1ccc(Cl)cn1)c1cc2c(s1)-c1ccccc1OC2 | / | / | / | / | 0.6
CCCCc1c(CCC)c(=N)c2ccccc2n1C | 47 | i | 100* | 48 | 1.1
O=C(c1ccc(CS(=O)(=O)c2ccc(Br)cc2)o1)N1CCN(C2CCCCC2)CC1 | 103 | i | 99* | 92 | 0.35
CCN1CCN(C(=O)C2CCN(Cc3nc(-c4cccc(Cl)c4)oc3C)CC2)CC1 | 35 | i | 66* | 12 | 0.16
O=c1c(CN2CCN(Cc3ccccc3)CC2)coc2ccc(Cl)cc12 | 82 | i | 76* | 91 | -1
S=c1[nH]nc(-c2ccc3ncccc3c2)n1-c1ccc2c(c1)OCCO2 | / | i | 91* | / | -0.14
CC(C)N(C(=O)COC(=O)c1ccc([N+](=O)[O-])cc1)c1ccccc1 | / | i | 0 | / | -0.18
COc1cc(NS(=O)(=O)c2ccc(C)cc2)c2ncccc2c1 | 2.3* | i | 99* | 3.6* | -0.47
COc1cccc(-c2nnc(NC(=O)c3ccc(Cl)s3)o2)c1 | 6 | i | 55* | 11 | 1.1
CCOCCCN(Cc1ccco1)C(=O)c1cc2c(=O)[nH]c3ccc(C)cc3c2s1 | 41 | i | 73* | 47 | 2.6
COc1ccc(C)cc1NC(=O)COC(=O)c1ccc([N+](=O)[O-])o1 | / | i | -3 | / | -0.74
c1ccc(Cn2nnnc2C(c2cccnc2)N2CCN(c3ccccc3)CC2)cc1 (stereo not drawn) | 72 | i | 99* | 71 | 0.13
CNc1ccc(/C=C2\COc3ccccc3C2=O)cc1[N+](=O)[O-] | 76 | i | 9 | 89 | 0.7
O=[N+]([O-])c1cc(/C=N/Nc2nc3ccccc3[nH]2)c(O)cc1O | 6 | i | 99* | 5.2* | -0.072
CCc1ccc(C(=O)/C=C/Nc2ccc(S(=O)(=O)Nc3cnc4ccccc4n3)cc2)cc1 | / | / | / | / | 0.46
Cc1ccc(C(=O)CC(=O)c2cccc(F)c2)c(O)c1 | 40 | i | 97* | 49 | -0.18
Cc1ccc(S(=O)(=O)N/N=C/c2ccc3nccnc3c2)cc1 | / | / | / | / | 0.88
COc1ccccc1OCCCCCNCCO | 87 | i | 0 | 77 | 1.2
N#Cc1c(F)cccc1NCc1cccs1 | / | / | / | / | -0.42
SMILES | HCT116 PTEN-null | Autophagy HCS | L major viab | bCat KO growth | Dynein transport
O=C(COc1ncnc2ccccc12)Nc1cccc([N+](=O)[O-])c1 | / | i | 0 | / | 1.3
N#C/C(=C\c1c(N2CCCCC2)nc2ccccn2c1=O)C(=O)NCc1ccco1 | 89 | i | 83* | 96 | 3.6
NS(=O)(=O)c1ccc(CCNC(=O)c2ccc(C#CC3(O)CCCCC3)cc2)cc1 | / | i | -5 | / | 0.67
CCN1CCN(CCOc2ccc(Cl)cc2)CC1 | / | i | 78* | / | -0.32
Cc1cc(=O)[nH]c(N/N=C/c2ccc(OC(=O)c3ccco3)cc2)n1 | 92 | i | 13 | 98 | -0.32
O=C1Nc2ccccc2Oc2cc([N+](=O)[O-])cc(Oc3ccccc3)c21 | 76 | + | 15 | 62 | 1.8
CCOC(=O)c1cc(C(=O)OCC)cc(-n2c(C)cc(C(=O)CN3CCOCC3)c2C)c1 | 85 | i | 93* | 85 | -0.22
Cc1ccc(Nc2c(-c3ccccn3)nc3cc(C)ccn23)cc1 | / | i | 101* | / | -1
CN(C)C(C)(C)C#CCCCCC#CC(C)(C)N(C)C | 96 | i | -2 | 83 | 0.98
O=C(NC1CCCc2ccccc21)C(Cc1ccccc1)NS(=O)(=O)c1cccs1 (stereo not drawn) | 78 | i | 77* | 77 | -0.53
COc1ccc(S(=O)(=O)Nc2ccccc2OC)cc1NC(=O)Cc1cccs1 | 84 | i | 100* | 94 | 0.76
C#CC1(O)CC(C)N(C)C(C)C1 (stereo not drawn) | 95 | i | -8 | 96 | -0.31
Cc1ccc(Cl)cc1NC(=S)N(CCCN1CCOCC1)Cc1ccccn1 | 94 | i | -2 | 90 | -0.46
O=S(=O)(Nc1cccc(-c2cn3cccnc3n2)c1)c1ccc(-c2ccccc2)cc1 | 86 | i | 1 | 89 | -0.42
COc1ccc(-c2cn(-c3ccc(Cl)cc3)c3[n+]2CCCCC3)cc1 | / | / | / | / | 1.3
Cc1cc2ncn(/N=C/c3ccc([N+](=O)[O-])s3)c2cc1C | 1.2* | i | 100* | 1.5* | -0.98
CCCNc1nc(Cl)nc(NC(C)(C)C)n1 | / | i | 6 | / | 0.03
Cc1ccc(S(=O)(=O)Nc2cc(C(C)C)c(O)cc2C)cc1 | 88 | i | 76* | 90 | -0.49
COc1cc(CNCCc2ccc(S(N)(=O)=O)cc2)ccc1OCC(=O)NC1CCCCC1 | 85 | i | -3 | 81 | 0.4
O=C(N/N=C\c1ccc(CNS(=O)(=O)c2ccc(Cl)cc2)o1)C(=O)Nc1ccc(Oc2ccccc2)cc1 | 2.0* | i | 0 | 1.4* | -0.33
Fc1ccc(Sc2nc(-c3ccccc3)nnc2C(F)(F)F)cc1 | 2.1* | i | 48 | 4.1* | -2.1
CCOC(=O)/C(=C\c1ccc(Cl)cc1)c1nc2sc(C)c(C)c2c(=O)[nH]1 | 98 | i | 100* | 89 | -3.4
O=S(=O)(c1ccccc1)c1nc(-c2ccco2)oc1Nc1ccccc1 | 89 | i | 76* | 98 | 0.16
CC(C)Oc1ccc(C(CC(=O)O)NC(=O)C(Sc2ccccc2)c2ccccc2)cc1 (stereo not drawn) | / | i | -8 | / | -0.3
CN(C)CCNC(=S)NC1CCCCC1 | / | i | -1 | / | -0.22
SMILES | HCT116 PTEN-null | Autophagy HCS | L major viab | bCat KO growth | Dynein transport
Cc1ccc(S(=O)(=O)N2CCN(CC(=O)Nc3ccc4c(c3)CCC4)CC2)cc1C | 77 | i | 5 | 80 | -0.81
CCC(C)NS(=O)(=O)c1ccc(S(=O)(=O)N(CC(=O)Nc2ccccc2)CC2CCCO2)cc1 (stereo not drawn) | 80 | i | 60* | 85 | -0.28
O=C(N/N=C/c1cccc(OCC(=O)N2CCCC2)c1)C(=O)Nc1ccccc1F | 99 | i | -9 | 91 | -0.39
Cc1ccc(S(=O)(=O)Nc2ccccc2C(=O)Nc2nc(-c3ccc(F)cc3)cs2)cc1 | 6 | i | 54* | 6 | 0.19
COC(=O)c1ccc(Oc2c(C(F)(F)F)oc3c(CN4CCN(C)CC4)c(O)ccc3c2=O)cc1 | 96 | i | 100* | 88 | 1.8
CN1CCN(S(=O)(=O)c2ccc3c(c2)OCCO3)CC1 | 105 | i | -5 | 89 | 0.044

Screening results: PubChem BioAssay, several laboratories
